Test results as given in paper PMC11419141 (bioRxiv, 2024).
“Also recorded” adds a separate entry of the source.

Columns and labels:
[1] = system: Staphylococcus aureus subsp. aureus Rosenbach, ATCC 29213; assay: Antibacterial growth assay, S. aureus; type: cell-based; conditions: for Inhibition of growth of S. aureus: at a concentration of 11.1 μM; for Antibacterial activity against S. aureus: in higher doses (100 μM)
Procedure, shortened: (§1)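 A single colony was grown overnight in cation-adjusted Mueller Hinton broth at 37 °C, 250 rpm, then diluted 100-fold. Cultures were grown for 24 h at 37 °C with test compound as a 7-concentration series. A600 was read, followed by a BacTiter-Glo ATP luminescence read. % growth inhibition was normalized to vancomycin/amikacin positive controls and DMSO negative control.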

[2] = Total antioxidant capacity; conditions: CUPRAC, Trolox equivalent, at any one concentration tested, n=2
Procedure, shortened: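 Test compounds from DMSO stocks were dispensed acoustically as a 7-concentration series in 384-well plates. Freshly prepared Cu(II)-neocuproine reagent was added, mixed at 650 rpm for 2 min, then incubated sealed at 25 °C. A450 of the Cu(I)-neocuproine chelate was read at 1.5 h and 3 h. A Trolox standard curve was run on every plate, with values expressed as Trolox equivalents (mM). Fold over Trolox was taken as the ratio of linear-regression coefficients; n=2.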

Mycobacterium smegmatis = assay: Antibacterial growth assay, M. smegmatis; type: cell-based; conditions: at a high concentration of 300 μM
Procedure, shortened: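 Mycobacterium smegmatis grown in Middlebrook 7H9 with OADC at 37 °C, 250 rpm, with test compound as a 7-concentration series. A600 read at 24 h and 48 h, then an ATP luminescence read with BacTiter-Glo. % growth inhibition normalized to vancomycin/amikacin positive controls and DMSO negative control.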

[3] = system: Klebsiella pneumoniae subsp. pneumoniae, ATCC 27736; assay: Antibacterial growth assay, K. pneumoniae; type: cell-based; conditions: at a concentration of 300 μM
Procedure, shortened: as §1

TZM-bl cells = assay: Cytotoxicity to cells in the anti-HIV assay; type: cell-based; conditions: toxic to cells in anti-HIV assay
[4] = system: Nrf2-ARE signaling pathway in HepG2-ARE-Luc cells; assay: ARE-Luciferase reporter assay for Nrf2 activation in HepG2 cell line; type: cell-based; conditions: Figure 5B at 10 μM
Procedure, shortened: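 HepG2 cells stably carrying an ARE-driven firefly luciferase reporter, seeded at 10,000 cells/well in complete medium (384-well). Test compounds given as a 7-concentration series for 18 h at 37 °C, 5% CO2. Controls were TBHQ and sulforaphane (positive) and DMSO vehicle. Luminescence was read after Steady-Glo for 30 min. Fold induction was taken as treated/vehicle ×100, with vehicle set at 100%; n=2.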

HepG2 cell line = assay: Compound cytotoxicity in ARE assay in HepG2 cell line; type: cell-based
CCR5-dependent BaL virus = assay: Anti-HIV TZM-bl assay, BaL virus; type: cell-based, HIV-1; conditions: concentration not stated (any one concentration, Figure 6)
Procedure, shortened: (§2)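 TZM-bl cells (HeLa-derived; CD4, CCR5 and CXCR4; Tat-driven luciferase) kept in DMEM with 10% heat-inactivated FBS and gentamicin. Cells seeded at 5000/well onto test compound, then given virus with 8 μg/ml DEAE-dextran. Inoculum was 150,000 RLU equivalents for NL4-3 and 20,000 for BaL.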

[5] = system: CXCR4-dependent NL4-3 virus; assay: Anti-HIV TZM-bl assay, NL4-3 virus; type: cell-based, HIV-1; conditions: concentration not stated (any one concentration, Figure 6)
Procedure, shortened: as §2

Question: With `Oc1cc(O)c2c(c1)O[C@H](c1ccc(O)c(O)c1)[C@H](O)C2` [(-)-Epicatechin] as the compound, how does the inhibition at 300 µM ([1]; Staphylococcus aureus, ATCC29213, read-out: Inhibition against S. aureus) read?
Answer: The inhibition at 300 µM was over 50%.

Question: Which “Total antioxidant capacity (TAC) relative to Trolox” value [2] does the source give for `OC[C@H]1O[C@@H](Oc2cc3c(O[C@@H]4O[C@H](CO)[C@@H](O)[C@H](O)[C@H]4O)cc(O)cc3[o+]c2-c2ccc(O)c(O)c2)[C@H](O)[C@@H](O)[C@@H]1O` [Cyanidin 3,5-O-diglucoside] here?
Answer: The value was “greater than 5 fold”.

Question: For `OC[C@H]1O[C@@H](Oc2cc3c(O)cc(O)cc3[o+]c2-c2ccc(O)c(O)c2)[C@H](O)[C@@H](O)[C@H]1O` [Cyanidin 3-O-galactoside], which “Total antioxidant capacity (TAC) relative to Trolox” value [2] is on record?
Answer: The value was “greater than 5 fold”.

Question: For `OC[C@H]1O[C@@H](Oc2cc3c(O)cc(O)cc3[o+]c2-c2ccc(O)c(O)c2)[C@H](O)[C@@H](O)[C@@H]1O` [Cyanidin 3-O-glucoside], which “Inhibition of growth of S. aureus” value [1] is on record?
Answer: The value was “more than 50%”.

Question: What about the “Total antioxidant capacity (TAC) relative to Trolox” value [2] of the same compound?
Answer: Its value is “greater than 5 fold”.

Question: With `C[C@@H]1O[C@@H](OC[C@H]2O[C@@H](Oc3cc4c(O)cc(O)cc4[o+]c3-c3ccc(O)c(O)c3)[C@H](O)[C@@H](O)[C@@H]2O)[C@H](O)[C@H](O)[C@H]1O` [Cyanidin 3-O-rutinoside] as the compound, how does the “Inhibition of M. smegmatis” value (Mycobacterium smegmatis) read?
Answer: The value was “more than 50%”.

Question: What about the “Inhibition of growth of S. aureus” value [1] of the same compound?
Answer: The value was “more than 50%”.

Question: What about the “Total antioxidant capacity (TAC) relative to Trolox” value [2] of the same compound?
Answer: The value was “greater than 5 fold”.

Question: For `OC[C@H]1O[C@@H](Oc2cc3c(O)cc(O)cc3[o+]c2-c2ccc(O)c(O)c2)[C@H](O[C@@H]2OC[C@@H](O)[C@H](O)[C@H]2O)[C@@H](O)[C@@H]1O` [Cyanidin 3-O-sambubioside], which “Inhibition of M. smegmatis” value (Mycobacterium smegmatis) is on record?
Answer: The value was “more than 50%”.

Question: And the “Antibacterial activity against S. aureus” value [1]?
Answer: The value was “showed antibacterial activity”.

Question: What about the “Total antioxidant capacity (TAC) relative to Trolox” value [2] of the same compound?
Answer: The value was “greater than 5 fold”.

Question: What does the source list for `OC[C@H]1O[C@@H](O[C@H]2[C@H](Oc3cc4c(O)cc(O)cc4[o+]c3-c3ccc(O)c(O)c3)O[C@H](CO)[C@@H](O)[C@@H]2O)[C@H](O)[C@@H](O)[C@@H]1O` [Cyanidin 3-O-sophoroside]?
Answer: Inhibition of growth of K. pneumoniae [3]: more than 50%; Antibacterial activity against S. aureus [1]: showed antibacterial activity; Total antioxidant capacity (TAC) relative to Trolox [2]: greater than 5 fold

Question: Which “Inhibition of growth of S. aureus” value [1] does the source give for `C[C@@H]1O[C@@H](OC[C@H]2O[C@@H](Oc3cc4c(O)cc(O)cc4[o+]c3-c3cc(O)c(O)c(O)c3)[C@H](O)[C@@H](O)[C@@H]2O)[C@H](O)[C@H](O)[C@H]1O` [Delphinidin 3-O-rutinoside] here?
Answer: The value was “more than 50%”.

Question: And the “Total antioxidant capacity (TAC) relative to Trolox” value [2]?
Answer: Its value is “greater than 5 fold”.

Question: With `COc1cc(/C=C/C(=O)O)ccc1O` [Ferulic acid] as the compound, how does the “Total antioxidant capacity (TAC) relative to Trolox” value [2] read?
Answer: The value was “on the same range as Trolox”.

Question: Which “Total antioxidant capacity (TAC) relative to Trolox” value [2] does the source give for `O=C(O)c1cc(O)c(O)c(O)c1` [Gallic acid] here?
Answer: Its value is “greater than 5 fold”.

Question: What about the Cytotoxicity concentration (TZM-bl cells) of the same compound?
Answer: The Cytotoxicity concentration was 80.42 ± 0.57 µM.

Question: Which “Total antioxidant capacity (TAC) relative to Trolox” value [2] does the source give for `O=c1c(O[C@@H]2O[C@H](CO)[C@H](O)[C@H](O)[C@H]2O)c(-c2ccc(O)c(O)c2)oc2cc(O)cc(O)c12` [Hyperoside (Quercetin 3-galactoside), Hyperoside (quercetin 3-galactoside)] here?
Answer: Its value is “greater than 5 fold”.

Question: For `COc1cc(-c2oc3cc(O)cc(O)c3c(=O)c2O[C@@H]2O[C@H](CO)[C@@H](O)[C@H](O)[C@H]2O)ccc1O` [Isorhamnetin 3-O-glucoside], which “Total antioxidant capacity (TAC) relative to Trolox” value [2] is on record?
Answer: The value was “on the same range as Trolox”.

Question: What about the ARE activation [4] of the same compound?
Answer: Its ARE activation is “activated ARE activity”.

Question: What about the “Cytotoxicity to the cells in ARE assay” value (HepG2 cell line) of the same compound?
Answer: Its value is “non-cytotoxic to the cells”.

Question: With `COc1cc(-c2oc3cc(O)cc(O)c3c(=O)c2O)ccc1O` [Isorhamnetin] as the compound, how does the “Total antioxidant capacity (TAC) relative to Trolox” value [2] read?
Answer: The value was “greater than 5 fold”.

Question: And the Cytotoxicity concentration (TZM-bl cells)?
Answer: Its Cytotoxicity concentration is 3.042 ± 0.27 µM.

Question: With `C[C@H]1O[C@H](OC[C@H]2O[C@@H](Oc3c(-c4ccc(O)cc4)oc4cc(O)cc(O)c4c3=O)[C@H](O)[C@@H](O)[C@@H]2O)[C@@H](O)[C@@H](O)[C@@H]1O` [Kaempferol 3-O-rutinoside] as the compound, how does the “Total antioxidant capacity (TAC) relative to Trolox” value [2] read?
Answer: Its value is “on the same range as Trolox”.

Question: For `O=c1c(O[C@@H]2O[C@H](CO)[C@@H](O)[C@H](O)[C@H]2O)c(-c2ccc(O)cc2)oc2cc(O)cc(O)c12` [Kaempferol 3-glucoside, Kaempferol 3-glucoside (astragalin)], which “Total antioxidant capacity (TAC) relative to Trolox” value [2] is on record?
Answer: The value was “on the same range as Trolox”.

Question: For `O=c1c(O)c(-c2ccc(O)cc2)oc2cc(O)cc(O)c12` [Kaempferol], which “Inhibition of HIV strain BaL” value (CCR5-dependent BaL virus) is on record?
Answer: The value was “didn’t significantly inhibit”.

Question: And the ARE activation [4]?
Answer: The ARE activation was “activated ARE activity; also recorded: highest level of ARE activation”.

Question: And the Cytotoxicity concentration (TZM-bl cells)?
Answer: Its Cytotoxicity concentration is 11.00 ± 0.62 µM.

Question: What about the “Cytotoxicity to the cells in ARE assay” value (HepG2 cell line) of the same compound?
Answer: The value was “non-cytotoxic to the cells”.

Question: What about the “Inhibition of HIV strain NL4-3” value [5] of the same compound?
Answer: Its value is “more than 65%”.

Question: Which “Inhibition of HIV strain BaL” value (CCR5-dependent BaL virus) does the source give for `O=c1cc(-c2ccc(O)c(O)c2)oc2cc(O)cc(O)c12` [Luteolin] here?
Answer: The value was “more than 90%”.

Question: What about the ARE activation [4] of the same compound?
Answer: Its ARE activation is “activated ARE activity”.

Question: And the Cytotoxicity concentration (TZM-bl cells)?
Answer: The Cytotoxicity concentration was 4.28 ± 0.45 µM.

Question: What about the “Inhibition of HIV strain NL4-3” value [5] of the same compound?
Answer: Its value is “more than 90%”.

Question: Which “Total antioxidant capacity (TAC) relative to Trolox” value [2] does the source give for `O=c1c(O)c(-c2cc(O)c(O)c(O)c2)oc2cc(O)cc(O)c12` [Myricetin] here?
Answer: The value was “greater than 5 fold”.

Question: What about the Cytotoxicity concentration (TZM-bl cells) of the same compound?
Answer: The Cytotoxicity concentration was “higher than 100 μM”.

Question: Which “Total antioxidant capacity (TAC) relative to Trolox” value [2] does the source give for `O=C1C[C@@H](c2ccc(O)cc2)Oc2cc(O)cc(O)c21` [Naringenin] here?
Answer: Its value is “on the same range as Trolox”.

Question: What about the ARE activation [4] of the same compound?
Answer: The ARE activation was “activated ARE activity”.

Question: What about the “Cytotoxicity to the cells in ARE assay” value (HepG2 cell line) of the same compound?
Answer: Its value is “non-cytotoxic to cells”.

Question: Which “Total antioxidant capacity (TAC) relative to Trolox” value [2] does the source give for `O=C(/C=C/c1ccc(O)c(O)c1)O[C@@H]1C[C@@](O)(C(=O)O)C[C@@H](O)[C@@H]1O` [Neochlorogenic acid (3-caffeoylquinic acid)] here?
Answer: Its value is “greater than 5 fold”.

Question: With `OC[C@H]1O[C@@H](Oc2cc3c(O)cc(O)cc3[o+]c2-c2ccc(O)cc2)[C@H](O)[C@@H](O)[C@@H]1O` [Pelargonidin 3-O-glucoside] as the compound, how does the “Inhibition of growth of K. pneumoniae” value [3] read?
Answer: The value was “more than 50%”.

Question: And the “Antibacterial activity against S. aureus” value [1]?
Answer: The value was “showed antibacterial activity”.

Question: Which results are given for `COc1cc(-c2[o+]c3cc(O)cc(O)c3cc2O[C@@H]2O[C@H](CO)[C@@H](O)[C@H](O)[C@H]2O)ccc1O` [Peonidin 3-O-glucoside]?
Answer: Inhibition of growth of K. pneumoniae [3]: more than 50%; Antibacterial activity against S. aureus [1]: showed antibacterial activity

Question: Which “Total antioxidant capacity (TAC) relative to Trolox” value [2] does the source give for `O=c1c(O[C@@H]2O[C@H](CO)[C@@H](O)[C@H](O)[C@H]2O)c(-c2ccc(O)c(O)c2)oc2cc(O)cc(O)c12` [Quercetin-3-β-D-glucoside (hirsutrin), Quercetin-3-β-D-glucoside] here?
Answer: Its value is “greater than 5 fold”.

Question: With `O=c1c(O)c(-c2ccc(O)c(O)c2)oc2cc(O)cc(O)c12` [Quercetin] as the compound, how does the “Antibacterial activity against S. aureus” value [1] read?
Answer: The value was “showed antibacterial activity”.

Question: And the “Total antioxidant capacity (TAC) relative to Trolox” value [2]?
Answer: The value was “greater than 5 fold”.

Question: And the “Inhibition of HIV strain BaL” value (CCR5-dependent BaL virus)?
Answer: The value was “didn’t significantly inhibit”.

Question: And the ARE activation [4]?
Answer: The ARE activation was “activated ARE activity”.

Question: What about the Cytotoxicity concentration (TZM-bl cells) of the same compound?
Answer: Its Cytotoxicity concentration is 26.41 ± 3.91 µM.

Question: What about the “Cytotoxicity to the cells in ARE assay” value (HepG2 cell line) of the same compound?
Answer: Its value is “non-cytotoxic to the cells”.

Question: What about the “Inhibition of HIV strain NL4-3” value [5] of the same compound?
Answer: Its value is “more than 65%”.

Question: Which “Total antioxidant capacity (TAC) relative to Trolox” value [2] does the source give for `O=C(O)C=Cc1ccc(O)cc1` [p-Coumaric acid] here?
Answer: Its value is “on the same range as Trolox”.
